Screening data as filed in PubChem.
Sampled rows, rich in hits. Any-hit rate of the full collection: about 3.5%.
RGS4 inh – inhibitors of human RGS4; hit rate 0.45% among 310,000; P49798; B-score at 10 µM; HEK293 M3R/RGS4 inducible, Fluo-4 calcium flux; hits give high values; triggered by carbachol at its EC20;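 active = B-score, a plate-corrected calcium signal, over three deviations above library mean, with baseline fluorescence within five deviations of library mean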;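 note: RGS4 expression induced by doxycycline in cells with stable M3 receptor; B-score is computed from the integrated fluorescence ratio over baseline after carbachol; higher B-score means a larger calcium signal and so more RGS4 inhibition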
Target sequence (P49798 whole entry, looked up): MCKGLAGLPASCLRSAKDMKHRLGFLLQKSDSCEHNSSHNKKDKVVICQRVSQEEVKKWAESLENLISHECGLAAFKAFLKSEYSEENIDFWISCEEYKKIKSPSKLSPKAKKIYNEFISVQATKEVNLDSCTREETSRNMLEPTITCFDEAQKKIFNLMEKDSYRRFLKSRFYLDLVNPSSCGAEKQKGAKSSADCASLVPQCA
MrgX1 antag – antagonists of human MrgX1 receptor | Q96LB2 | MRGX1-HEK293 calcium flux, Fluo-4, BAM8-22 antagonism; hits give low values | B-score at 10 µM | hit rate 1.3% among 310,000 | AID 588676;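 active = calcium-response B-score plate-corrected more than 3 library SD below zero, starting fluorescence within 5 deviations, no agonist response on first addition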;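 note: peak minus trough fluorescence over baseline after final BAM8-22 challenge near maximal dose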
Target sequence (Q96LB2 whole entry, looked up): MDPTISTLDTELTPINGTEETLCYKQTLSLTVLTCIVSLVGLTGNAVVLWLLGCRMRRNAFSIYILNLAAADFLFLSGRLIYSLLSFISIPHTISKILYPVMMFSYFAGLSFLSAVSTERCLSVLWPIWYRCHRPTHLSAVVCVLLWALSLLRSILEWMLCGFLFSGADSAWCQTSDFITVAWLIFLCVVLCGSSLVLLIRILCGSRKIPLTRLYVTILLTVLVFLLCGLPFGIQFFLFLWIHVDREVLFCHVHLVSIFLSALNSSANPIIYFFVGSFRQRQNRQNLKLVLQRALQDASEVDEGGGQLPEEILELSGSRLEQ
MrgX1 allo act – allosterically activates human MrgX1 receptor signaling; MrgX1-HEK293, Fluo-4 calcium flux, FDSS; hits give high values; B-score at 10 µM; hit rate 0.63% among 310,000; AID 588675;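 active = plate-corrected calcium response at least 3 library SD above typical, normal starting fluorescence, not activating the receptor alone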;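 note: compound read alongside a low EC10 to EC30 dose of BAM8-22 agonist; peak minus trough fluorescence over baseline measured at the second addition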
MrgX1 ag – human MrgX1 receptor agonism, primary screen | Q96LB2 | MrgX1-HEK293 cells, Fluo-4 calcium fluorescence, agonist mode; hits give high values | B-score at 10 µM | hit rate 0.44% among 310,000 | AID 588627;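 active = calcium response B-score plate-corrected fluorescence ratio at least 3 library SD, with starting fluorescence B-score inside 5 SD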
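System – MrgX1-expressing HEK293 cells · Incubation – cells plated overnight, dye loaded 0.5 h 37 °C, 0.5 h room temperature · Technique – kinetic Fluo-4 NW fluorescence of intracellular calcium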
RGS4 pot – potentiators or activators of RGS4; B-score at 10 µM; hit rate 0.92% among 310,000; HEK293 M3R/inducible RGS4, carbachol calcium flux Fluo4; hits give low values; AID 463111;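 active = B-score of the integrated calcium signal more than 4 SD below the library mean, with starting fluorescence not abnormally high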;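 note: negative B-score means reduced calcium response which marks RGS4 activation or potentiation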
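System: HEK293 FlpIn-TREx cells, stable M3R, doxycycline-inducible RGS4. Timing: overnight RGS4 induction, 30 min dye load 37 °C, 20 min compound RT. Also added: carbachol, ECmax concentration. Measured by: Fluo4 fluorescence kinetic imaging of calcium. Evaluation: integrated calcium ratio converted to B score.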
MrgX1 ag reconf – human MrgX1 agonism, re-confirmation screen. hit rate 78% among 600. shares compounds with MrgX1 ag. AID 602412. MrgX1-HEK293, Fluo-4 calcium fluorescence, FDSS. activation, % at 10 µM;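 active = calcium signal rise, corrected for plate position, at least 3 library SD high, with starting brightness within 5 such deviations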; note: reference of the scale not given here
HEK293 Ca flux – MrgX1 antagonist counter-screen hit in parental HEK293 cells. shares compounds with MrgX1 antag. Fluo-4 calcium fluorescence, FDSS. fluorescence ratio F(max-min)/F0 at 10 µM. hit rate 2% among 4,000;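 active = duplicate-averaged calcium fluorescence ratio at least three times the standard deviation of buffer wells, a nonspecific response in parental cells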
HEK293 Ca counter – activity in parental HEK293 cells without MrgX1; parental HEK293 calcium flux, Fluo-4 fluorescence ratio; hits give high values; hit rate 0.4% among 4,000; shares compounds with MrgX1 antag; fluorescence ratio F(max-min)/F0 at 10 µM;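 active = calcium fluorescence ratio, averaged over duplicates, at least 3 SD of the buffer-well ratio, meaning a nonspecific response in receptor-free cells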;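 note: untransfected parental HEK293 lacking MrgX1 used as counterscreen for MrgX1 allosteric activators; fluorescence change taken during the second addition on a kinetic imager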
HEK293 Ca cntr2 – activity in parental HEK293 cells lacking MrgX1 receptor; hit rate 8.7% among 4,000; Fluo-4 calcium fluorescence (FDSS); hits give high values; fluorescence ratio F(max-min)/F0 at 10 µM; shares compounds with MrgX1 antag; AID 624115;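 active = calcium fluorescence ratio at least three times the spread of buffer wells, meaning a non-specific response in parental cells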
An asterisk follows results filed as active; i = inactive; nt = not tested or not shown.

SMILES	RGS4 inh	MrgX1 antag	MrgX1 allo act	MrgX1 ag	RGS4 pot	MrgX1 ag reconf	HEK293 Ca flux	HEK293 Ca counter	HEK293 Ca cntr2
O=C(CCN1CCC(c2ccccc2)C1)c1ccc2c(c1)OCCO2 (centres undefined)	i	i	i	36.4*	i	i	i	i	i
COc1ccc(S(=O)(=O)N(CC(=O)NC2CC2)Cc2ccccc2)cc1	i	i	i	i	i	nt	nt	nt	nt
CN1C(c2ccccc2)=NO[C@]1(C)c1ccccc1	i	i	i	i	i	nt	nt	nt	nt
Cc1ccc(C2C(C#N)=C(N)Oc3n[nH]c(-c4cccnc4)c32)o1 (centres undefined)	i	i	i	35.7*	i	167.3%*	i	i	i
COC(=O)c1ccccc1NC(=O)CSc1nnc(-c2cccnc2)n1C	i	i	i	i	i	nt	nt	nt	nt
CSC1=NCCN1C(=O)COc1ccccc1	i	i	i	i	i	nt	nt	nt	nt
Cn1c(=O)c2[nH]c(C3CCCC3)nc2n(C)c1=O	i	i	i	36*	i	i	i	i	i
O=C(NC(=S)NNC(=O)c1ccccc1O)c1ccccc1	i	i	i	93.1*	i	478.5%*	i	i	85.5*
Cc1cccc(C(=O)NC(=S)NNC(=O)c2cccs2)c1	i	i	i	173*	i	646.5%*	i	i	140*
O=C(NC(=S)NNC(=O)c1ccco1)c1ccc(Br)cc1	i	i	i	135*	i	542.6%*	i	i	98.3*
N=C1/C(=C\c2ccc(SCc3ccco3)o2)C(=O)N=C2SC=NN12	i	i	i	90.4*	i	267.5%*	i	i	47*
CCC1CCCCN1CCCNC(=O)C1CCCN(c2ncnc3c2nc2n3CCCCC2)C1 (centres undefined)	i	i	i	i	i	nt	nt	nt	nt
CCOC(=O)CC(=O)CSc1nc(-c2cccnc2)ccc1C#N	i	i	i	36.6*	i	274.7%*	i	i	65.7*
O=C(NNC(=S)NC(=O)c1ccco1)c1ccc(F)cc1	i	i	i	69.5*	i	201.0%*	i	i	46.9*
Cc1cccc(CSC(=N)N)c1	i	i	i	i	i	nt	nt	nt	nt
COC(=O)c1ccccc1NC(=S)NC(=O)c1ccc(C)cc1	i	i	i	36.5*	i	i	i	i	i
CCC(C)(C)n1nnnc1C(c1ccc(C)cc1)N1CCC(C)CC1 (centres undefined)	i	i	i	i	i	nt	nt	nt	nt
CC(=O)N1N=C(c2cccc(NS(=O)(=O)c3ccc(C)cc3)c2)CC1c1ccco1 (centres undefined)	i	i	i	i	i	nt	nt	nt	nt
CCn1c(=O)c(C(=O)NNC(=O)c2ccccc2Cl)c(O)c2ccccc21	i	i	i	105*	i	321.9%*	i	i	77.6*
CCCCNc1c(N)n(CCC)c(=O)[nH]c1=O	i	i	i	i	i	nt	nt	nt	nt
Cc1ccc(-c2ccc(CCC(=O)O)n2Cc2ccco2)cc1	i	i	i	30.5*	i	128.6%*	i	i	i
Fc1ccc(-c2cc(C(F)(F)C(F)F)[nH]n2)cc1	i	i	i	40.9*	i	212.3%*	i	i	47.6*
Cc1cc(C)nc(/N=C(\N)Nc2cccc(OCc3ccccc3)c2)n1	i	i	i	153*	i	522.8%*	i	i	99.9*
O=C(NC(=S)NNC(=O)c1cccs1)c1ccccc1	i	i	i	132*	i	546.6%*	i	i	107*
CCN(CC)CCCNC(=O)c1cc2c(=O)n(CC)c3ccccc3c2s1	i	i	i	i	i	nt	nt	nt	nt
SMILES	RGS4 inh	MrgX1 antag	MrgX1 allo act	MrgX1 ag	RGS4 pot	MrgX1 ag reconf	HEK293 Ca flux	HEK293 Ca counter	HEK293 Ca cntr2
COc1ccccc1NC(C)C(=O)N/N=C/c1ccccc1OCc1cccc(Br)c1 (centres undefined)	i	i	i	i	i	nt	nt	nt	nt
COc1cc(-c2cc(OC)c3c(C)oc(C)c3c(=O)c2)ccc1O	i	i	i	30*	i	175.2%*	i	i	i
CCCNC(=O)c1ccccc1NC(=O)Nc1ccccc1C	nt	i	i	i	nt	nt	nt	nt	nt
Nc1nc(N2CCN(c3ccc(Cl)cc3)CC2)n[nH]1	i	i	i	i	i	nt	nt	nt	nt
Cc1cc(=O)[nH]c(SCC(=O)Nc2ccc(Br)cc2)c1C#N	i	i	i	72.4*	i	375.1%*	i	i	83.5*
Cc1cc2nc3ccc(N(C)C)cc3nc2cc1N	i	i	i	26.5*	i	259.3%*	i	i	i
CCOC(=O)CSc1nc(-c2ccncc2)ccc1C#N	i	i	i	29.5*	i	149.8%*	i	i	i
COC(=O)c1cc2nc(-c3ccccc3)cc(C)n2n1	i	i	i	i	i	nt	nt	nt	nt
O=C(c1cccs1)N1CCC(c2ccccc2)C1 (centres undefined)	i	i	i	i	i	nt	nt	nt	nt
C#CCN(C#N)c1nc(NCC)nc(NC(C)C)n1	i	i	i	i	i	nt	nt	nt	nt
Cn1c(=O)c2[nH]c(N3CCCCC3)nc2n(C)c1=O	i	i	i	i	i	nt	nt	nt	nt
CC1CC2(CCCCC2)N2C(=O)C(=O)c3cccc1c32 (centres undefined)	i	i	i	46*	i	195.8%*	i	i	i
CCOc1ccc(C(C(=O)NCC2CCCO2)N(Cc2cccnc2)C(=O)c2snc(C(N)=O)c2N)cc1 (centres undefined)	i	nt	nt	nt	i	nt	nt	nt	nt
Cc1cnc(NC(=O)Nc2ccccc2)c(C)n1	i	i	i	i	i	nt	nt	nt	nt
CCN(CC)C1CCN(Cc2c(C(=O)N3CCCCCCC3)nc3ccc(Cl)cn23)C1 (centres undefined)	i	i	i	i	i	nt	nt	nt	nt
